ChEMBL document CHEMBL1154419, “Pharmacodynamic effects of telavancin against methicillin-resistant and methicillin-susceptible Staphylococcus aureus strains in the presence of human albumin or serum and in an in vitro kinetic model” (Antimicrob Agents Chemother, 2007)
Calls of active or inactive are those of the source. The calls are words filed in the database; no cut-off is given here.

Tests used:
Staphylococcus aureus [1] = assay: Antibacterial activity against methicillin-resistant Staphylococcus aureus ATCC 33591 assessed as change in bacterial burden at 20 mg/liter after 4 hrs; format: functional
Method in brief: (§1)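 In vitro kinetic model: spinner flask with 0.45-μm filter and prefilter, stirred, M-H broth at 37°C, starting inoculum approx. 5 × 10⁵ CFU/ml. Single initial drug dose of 1.0 to 40 mg/liter, with flow set to give a half-life of approx. 8 h. Viable counts at 0, 2, 4, 6, 8, 12 and 24 h. Duplicate runs per strain and concentration.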

Staphylococcus aureus [2] = assay: Antibacterial activity against methicillin-susceptible Staphylococcus aureus ATCC 13709 in MH-broth; format: functional, organism-based
Staphylococcus aureus [3] = assay: Antibacterial activity against methicillin-susceptible Staphylococcus aureus ATCC 13709 assessed as change in bacterial burden at 1 mg/liter after 2 hrs; format: functional
Staphylococcus aureus [4] = assay: Antibacterial activity against methicillin-resistant Staphylococcus aureus ATCC 33591 assessed as bacterial killing at 10 times MIC after 6 hrs in MH-broth; format: functional, organism-based
Method in brief: (§2)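 Strain diluted in M-H broth to approx. 10⁵ CFU/ml and grown 6 h into log phase, then split. Broth tubes got drug at 10× MIC directly. PBS tubes were transferred to PBS and held 3 h more, then dosed at 10× MIC. Growth controls were run in each medium. Viable counts at 0, 3, 6, 9, 12 and 24 h. Run in duplicate.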

Staphylococcus aureus [5] = assay: Antibacterial activity against methicillin-susceptible Staphylococcus aureus ATCC 13709 assessed as change in bacterial burden at 10 mg/liter after 8 hrs; format: functional
Staphylococcus aureus [6] = assay: Antibacterial activity against methicillin-susceptible Staphylococcus aureus ATCC 13709 assessed as bacterial killing at 0.5 to 50 times MIC after 24 hrs in presence of 50% human serum; format: functional, organism-based
Staphylococcus aureus [7] = assay: Antibacterial activity against methicillin-susceptible Staphylococcus aureus ATCC 13709 assessed as change in bacterial burden at 40 mg/liter after 4 hrs; format: functional
Staphylococcus aureus [8] = assay: Antibacterial activity against methicillin-susceptible Staphylococcus aureus ATCC 13709 assessed as change in bacterial burden at 20 mg/liter after 6 hrs; format: functional; method in brief: as §1
Staphylococcus aureus [9] = assay: Antibacterial activity against methicillin-susceptible Staphylococcus aureus ATCC 13709 assessed as change in bacterial burden at 40 mg/liter after 24 hrs; format: functional
Staphylococcus aureus [10] = assay: Antibacterial activity against methicillin-susceptible Staphylococcus aureus ATCC 13709 assessed as change in bacterial burden at 40 mg/liter after 12 hrs; format: functional; method in brief: as §1
Staphylococcus aureus [11] = assay: Antibacterial activity against methicillin-resistant Staphylococcus aureus ATCC 33591 assessed as change in bacterial burden at 20 mg/liter after 8 hrs; format: functional; method in brief: as §1
[12] = Cmax in human serum at 7.5 mg/kg; format: ADME, organism-based; design: dose 7.5 mg/kg
Staphylococcus aureus [13] = assay: Antibacterial activity against methicillin-susceptible Staphylococcus aureus ATCC 13709 assessed as change in bacterial burden at 1 mg/liter after 12 hrs; format: functional; method in brief: as §1
Staphylococcus aureus [14] = assay: Antibacterial activity against methicillin-susceptible Staphylococcus aureus ATCC 13709 assessed as change in bacterial burden at 10 mg/liter after 4 hrs; format: functional
Staphylococcus aureus [15] = assay: Antibacterial activity against methicillin-susceptible Staphylococcus aureus ATCC 13709 assessed as change in bacterial burden at 10 mg/liter after 6 hrs; format: functional; method in brief: as §1
Staphylococcus aureus [16] = assay: Antibacterial activity against methicillin-resistant Staphylococcus aureus ATCC 33591 assessed as change in bacterial burden at 1 mg/liter after 8 hrs; format: functional; method in brief: as §1
Staphylococcus aureus [17] = assay: Antibacterial activity against methicillin-resistant Staphylococcus aureus ATCC 33591 assessed as change in bacterial burden at 2.5 mg/liter after 24 hrs; format: functional; method in brief: as §1
Staphylococcus aureus [18] = assay: Antibacterial activity against methicillin-susceptible Staphylococcus aureus ATCC 13709 assessed as change in bacterial burden at 5 mg/liter after 12 hrs; format: functional
Staphylococcus aureus [19] = assay: Antibacterial activity against methicillin-resistant Staphylococcus aureus ATCC 33591 assessed as change in bacterial burden at 10 mg/liter after 4 hrs; format: functional; method in brief: as §1
Staphylococcus aureus [20] = assay: Antibacterial activity against methicillin-resistant Staphylococcus aureus ATCC 33591 assessed as change in bacterial burden at 10 mg/liter after 8 hrs; format: functional; method in brief: as §1
Staphylococcus aureus [21] = assay: Antibacterial activity against methicillin-resistant Staphylococcus aureus ATCC 33591 assessed as bacterial killing at 10 times MIC after 24 hrs in PBS-nutrient depleted medium; format: functional, organism-based; method in brief: as §2
Staphylococcus aureus [22] = assay: Antibacterial activity against methicillin-susceptible Staphylococcus aureus ATCC 13709 assessed as bacterial killing at 10 times MIC after 6 hrs in MH-broth; format: functional, organism-based
Staphylococcus aureus [23] = assay: Antibacterial activity against methicillin-susceptible Staphylococcus aureus ATCC 13709 assessed as change in bacterial burden at 20 mg/liter after 24 hrs; format: functional
Staphylococcus aureus [24] = assay: Antibacterial activity against methicillin-resistant Staphylococcus aureus ATCC 33591 assessed as bacterial killing at 0.5 to 50 times MIC after 24 hrs in presence of 50% human serum; format: functional, organism-based
Method in brief: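 Static time-kill in M-H broth, in M-H broth with 40 g/liter fatty-acid-free purified human albumin, or in M-H broth with inactivated 50% human serum. Inoculum approx. 5 × 10⁵ CFU/ml, drug at 0.5, 1, 2.5, 5, 10, 25 and 50× MIC, 37°C. Samples at 0, 3, 6, 12 and 24 h plated on blood agar, counted after 24 h. Detection limit 5 × 10¹ CFU/ml. Run in duplicate.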

Staphylococcus aureus [25] = assay: Antibacterial activity against methicillin-resistant Staphylococcus aureus ATCC 33591 assessed as change in bacterial burden at 1 mg/liter after 2 hrs; format: functional; method in brief: as §1
Staphylococcus aureus [26] = assay: Antibacterial activity against methicillin-susceptible Staphylococcus aureus ATCC 13709 assessed as change in bacterial burden at 40 mg/liter after 2 hrs; format: functional; method in brief: as §1
Staphylococcus aureus [27] = assay: Antibacterial activity against methicillin-resistant Staphylococcus aureus ATCC 33591 assessed as change in bacterial burden at 5 mg/liter after 2 hrs; format: functional; method in brief: as §1
Staphylococcus aureus [28] = assay: Antibacterial activity against methicillin-susceptible Staphylococcus aureus ATCC 13709 assessed as bacterial regrowth at 5 mg/liter Cmax; format: functional, organism-based
Staphylococcus aureus [29] = assay: Antibacterial activity against methicillin-resistant Staphylococcus aureus ATCC 33591 assessed as change in bacterial burden at 5 mg/liter after 4 hrs; format: functional; method in brief: as §1
Staphylococcus aureus [30] = assay: Antibacterial activity against methicillin-susceptible Staphylococcus aureus ATCC 13709 assessed as change in bacterial burden at 1 mg/liter after 4 hrs; format: functional
Staphylococcus aureus [31] = assay: Antibacterial activity against methicillin-susceptible Staphylococcus aureus ATCC 13709 assessed as change in bacterial burden at 10 mg/liter after 12 hrs; format: functional
Staphylococcus aureus [32] = assay: Antibacterial activity against methicillin-susceptible Staphylococcus aureus ATCC 13709 assessed as change in bacterial burden at 2.5 mg/liter after 2 hrs; format: functional
Staphylococcus aureus [33] = assay: Antibacterial activity against methicillin-susceptible Staphylococcus aureus ATCC 13709 assessed as change in bacterial burden at 40 mg/liter after 6 hrs; format: functional
Staphylococcus aureus [34] = assay: Antibacterial activity against methicillin-resistant Staphylococcus aureus ATCC 33591 assessed as change in bacterial burden at 5 mg/liter after 8 hrs; format: functional; method in brief: as §1
Staphylococcus aureus [35] = assay: Antibacterial activity against methicillin-resistant Staphylococcus aureus ATCC 33591 assessed as change in bacterial burden at 10 mg/liter after 6 hrs; format: functional; method in brief: as §1
Staphylococcus aureus [36] = assay: Antibacterial activity against methicillin-susceptible Staphylococcus aureus ATCC 13709 assessed as change in bacterial burden at 1 mg/liter after 6 hrs; format: functional

## CCCCCCCCCCNCCN[C@@]1(C)C[C@H](O[C@H]2[C@H](Oc3c4cc5cc3Oc3ccc(cc3Cl)[C@@H](O)[C@@H](NC(=O)[C@@H](CC(C)C)NC)C(=O)N[C@@H](CC(N)=O)C(=O)N[C@H]5C(=O)N[C@H]3C(=O)N[C@H](C(=O)N[C@H](C(=O)O)c5cc(O)c(CNCP(=O)(O)O)c(O)c5-c5cc3ccc5O)[C@H](O)c3ccc(c(Cl)c3)O4)O[C@H](CO)[C@@H](O)[C@@H]2O)O[C@@H](C)[C@H]1O [TELAVANCIN]
Staphylococcus aureus [1]
  deltalog10CFU/ml: -2.1
Staphylococcus aureus [2]
  Activity: Dose-dependent effect
Staphylococcus aureus [3]
  deltalog10CFU/ml: -0.8
Staphylococcus aureus [4]
  Activity: Active
Staphylococcus aureus [5]
  deltalog10CFU/ml: -4.3
Staphylococcus aureus [6]
  Activity: Active
Staphylococcus aureus [7]
  deltalog10CFU/ml: -2.8
Staphylococcus aureus [8]
  deltalog10CFU/ml: -3.9
Staphylococcus aureus [9]
  deltalog10CFU/ml: -4.7
Staphylococcus aureus [10]
  deltalog10CFU/ml: -4.7
Staphylococcus aureus [11]
  deltalog10CFU/ml: -3.5
[12]
  Cmax: 60 µg/mL
Staphylococcus aureus [13]
  deltalog10CFU/ml: -2.6
Staphylococcus aureus [14]
  deltalog10CFU/ml: -2.4
Staphylococcus aureus [15]
  deltalog10CFU/ml: -3.3
Staphylococcus aureus [16]
  deltalog10CFU/ml: -3.5
Staphylococcus aureus [17]
  deltalog10CFU/ml: -3.6
Staphylococcus aureus [18]
  deltalog10CFU/ml: -4.7
Staphylococcus aureus [19]
  deltalog10CFU/ml: -2.2
Staphylococcus aureus [20]
  deltalog10CFU/ml: -3.8
Staphylococcus aureus [21]
  Activity: Active
Staphylococcus aureus [22]
  Activity: Active
Staphylococcus aureus [23]
  deltalog10CFU/ml: -4.6
Staphylococcus aureus [24]
  Activity: Active
Staphylococcus aureus [25]
  deltalog10CFU/ml: -1
Staphylococcus aureus [26]
  deltalog10CFU/ml: -1.9
Staphylococcus aureus [27]
  deltalog10CFU/ml: -0.9
Staphylococcus aureus [28]
  Activity: Active
Staphylococcus aureus [29]
  deltalog10CFU/ml: -2.1
Staphylococcus aureus [30]
  deltalog10CFU/ml: -1.3
Staphylococcus aureus [31]
  deltalog10CFU/ml: -4.5
Staphylococcus aureus [32]
  deltalog10CFU/ml: -1.1
Staphylococcus aureus [33]
  deltalog10CFU/ml: -4.7
Staphylococcus aureus [34]
  deltalog10CFU/ml: -3.6
Staphylococcus aureus [35]
  deltalog10CFU/ml: -3
Staphylococcus aureus [36]
  deltalog10CFU/ml: -2
